Results on 23 compounds are retold here after ChEMBL document CHEMBL4622923, “Discovery of 4-Phenylpiperidine-2-Carboxamide Analogues as Serotonin 5-HT2C Receptor-Positive Allosteric Modulators with Enhanced Drug-like Properties” (J Med Chem, 2020).

SMILES strings stand for the structures. Active and inactive are the calls of the source.

In data set [1] the target is T1, 5-hydroxytryptamine receptor 2C (Homo sapiens, UniProt P28335).
T1 sequence (P28335 whole entry): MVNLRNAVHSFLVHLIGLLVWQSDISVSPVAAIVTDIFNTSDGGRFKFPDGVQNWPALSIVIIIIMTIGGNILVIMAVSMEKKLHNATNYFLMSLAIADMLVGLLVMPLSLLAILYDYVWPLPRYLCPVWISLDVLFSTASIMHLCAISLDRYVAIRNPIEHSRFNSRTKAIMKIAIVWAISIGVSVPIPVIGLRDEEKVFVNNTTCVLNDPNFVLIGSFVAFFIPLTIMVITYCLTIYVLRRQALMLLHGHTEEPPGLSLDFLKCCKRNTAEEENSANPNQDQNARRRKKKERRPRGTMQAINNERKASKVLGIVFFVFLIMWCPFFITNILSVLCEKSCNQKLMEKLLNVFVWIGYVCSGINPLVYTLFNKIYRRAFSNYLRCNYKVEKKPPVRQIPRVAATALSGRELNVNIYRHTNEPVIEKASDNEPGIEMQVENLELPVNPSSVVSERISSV
The data set can be described thus: Agonist activity at human 5HT2CR expressed in CHO cells assessed as increase in intracellular calcium release at 1 nM incubated for 15 mins measured at 1 secs interval for 120 secs by calcium 4 dye based FLIPR assay relative to 5-HT. The format is cell-based. As to conditions: 0.001 µM. In short, it runs like this:
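h5-HT2CR (unedited INI isoform) stably expressed in CHO cells; cells plated ~24 h, serum-free medium 3 h, then Calcium 4 dye with 2.5 mM probenecid in Ca/Mg-free HBSS pH 7.4 for 60 min at 37°C plus 15 min at room temperature. Compound given alone, read for 15 min before 5-HT. Peak fluorescence is expressed relative to the 5-HT Emax. 4-6 biological replicates, each in triplicate.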
In general terms: A change in cytosolic calcium serves as a functional read-out for many receptors and channels.

In data set [2] the target is T2, 5-hydroxytryptamine receptor 2C (Homo sapiens) (UniProt P28335).
T2 sequence (whole entry): T1 sequence (P28335 whole entry)
The data set can be described thus: Positive allosteric modulation of human 5HT2CR expressed in CHO cells assessed as increase in 5-HT induced intracellular calcium release at 1 nM preincubated for 15 mins followed by 5-HT addition and measured at 1 secs interval for 360 secs by calcium 4 dye based FLIPR assay relative to 5-HT. The format is functional, cell-based. The method in brief: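 CHO cells stably expressing human unedited (INI) 5-HT2C receptor, serum-starved 3 h, then loaded 60 min at 37 °C with Calcium 4 dye and 2.5 mM probenecid in HBSS (pH 7.4). Compound added 15 min before 5-HT (10 pM–10 μM). FLIPR read every 1 s for 360 s; peak height; Emax by 4-parameter fit, 4–6 biological replicates in triplicate, relative to 5-HT alone.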

A further data set deals with 5-HT2A receptor (Homo sapiens, UniProt P28223). Put plainly: Positive allosteric modulation of human 5HT2AR expressed in CHO cells assessed as increase in 5-HT induced intracellular calcium release at 1 nM preincubated for 15 mins followed by 5-HT addition and measured at 1 secs interval for 360 secs by calcium 4 dye based FLIPR assay relative to 5-HT. As to conditions: CHO cells expressing human 5HT2AR. The class given is cell-based. The method in brief:
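CHO cells stably expressing human 5-HT2AR, serum-starved 3 h, then loaded with Calcium 4 dye plus 2.5 mM probenecid in HBSS (no Ca/Mg, pH 7.4) for 60 min at 37°C and 15 min at room temperature. Test compound added 15 min before 5-HT (10 pM-10 μM). FLIPR fluorescence read every 1 s for 360 s after 5-HT. Emax from 4-parameter fit, normalized to 5-HT maximum.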

For data set [3], the system named is Rattus norvegicus. The data set can be described thus: Neurobiological activity in Sprague-Dawley rat assessed as increase in number of rat choosing drug associated lever at 0.625 mg/kg, ip treated 15 mins prior to test by drug discrimination test relative to control. The class given is functional. In short, it runs like this:
(§1)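 Male Sprague-Dawley rats (n = 13, 300–325 g) held at 80–90% free-feeding weight by water restriction. Trained to discriminate WAY163909 0.75 mg/kg ip from saline, 1 mL/kg, 15 min pretreatment. Two-lever, water-reinforced, FR20, 15 min sessions. Criterion ≥80% correct responding for 10 sessions. Test doses given ip 15 min pretest. Read-out: percentage of rats choosing the drug lever.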

Data set [4] deals with Rattus norvegicus. Put plainly: Neurobiological activity in Sprague-Dawley rat assessed as increase in number of rat choosing drug associated lever at 0.25 to 0.625 mg/kg, ip treated 15 mins prior to test by drug discrimination test. The class given is functional, organism-based. In short, it runs like this: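 Male Sprague-Dawley rats (n=13), water-restricted to 80-90% free-feeding weight, trained in a two-lever water-reinforced task (FR 20) to discriminate 0.75 mg/kg WAY163909 ip from saline (1 mL/kg). Test drug given ip 15 min before the 15-min session. Read-out is the percentage of rats choosing the drug lever. ED50 is taken from log-probit analysis.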

The subject of data set [5] is Rattus norvegicus. Put plainly: Neurobiological activity in Sprague-Dawley rat assessed as increase in number of rat choosing drug associated lever at 0.75 mg/kg, ip treated 15 mins prior to test by drug discrimination test relative to control. The class given is functional. The method in brief: as §1
For data set [6], the system named is Rattus norvegicus. Put plainly: Neurobiological activity in Sprague-Dawley rat assessed as increase in number of rat choosing drug associated lever at 0.5 mg/kg, ip treated 15 mins prior to test by drug discrimination test relative to control. The format is functional. The method in brief:
as §1

Data set [7] concerns Rattus norvegicus. The data set can be described thus: Neurobiological activity in ip dosed Sprague-Dawley rat assessed as increase in number of rat choosing drug associated lever treated 15 mins prior to test by drug discrimination test. The format is functional.
Data set [8] concerns Rattus norvegicus. The data set can be described thus: Neurobiological activity in Sprague-Dawley rat assessed as increase in number of rat choosing drug associated lever at 1 mg/kg, ip treated 15 mins prior to test by drug discrimination test relative to control. The class given is functional. The method in brief: as §1

Usually Emax stands for the greatest response seen or fitted, relative to the assay's reference. A word on the ED50: it is the dose that gives a 50% effect, or the effect in half of the subjects.

Chain of 5-HT2A receptor (P28223 whole entry): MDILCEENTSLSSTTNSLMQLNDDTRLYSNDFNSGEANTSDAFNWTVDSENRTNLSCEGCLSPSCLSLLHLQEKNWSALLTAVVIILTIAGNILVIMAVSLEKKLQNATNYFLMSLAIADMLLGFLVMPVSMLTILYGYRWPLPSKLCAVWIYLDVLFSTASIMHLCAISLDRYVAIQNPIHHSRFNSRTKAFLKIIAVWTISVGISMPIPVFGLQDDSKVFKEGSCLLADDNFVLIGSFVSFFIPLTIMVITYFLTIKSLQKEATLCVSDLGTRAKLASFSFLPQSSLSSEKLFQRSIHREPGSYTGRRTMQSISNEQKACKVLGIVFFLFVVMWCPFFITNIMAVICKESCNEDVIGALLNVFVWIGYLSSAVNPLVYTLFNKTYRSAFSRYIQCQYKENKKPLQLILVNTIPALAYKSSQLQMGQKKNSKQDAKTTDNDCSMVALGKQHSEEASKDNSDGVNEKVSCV

Regarding `O=C(NC(CO)CO)[C@@H]1C[C@H](CCc2ccccc2)CCN1` (relative stereo), in data set [1], the Activity result is “Not Active”. The Emax in data set [2] is 101%.

For the compound `O=C(NC(CO)CO)[C@@H]1C[C@H](CCC2CCCCC2)CCN1` (relative stereo), the Activity result in data set [1] is reported as “Not Active”. The Emax in data set [2] stood at 106%.

`Cc1ccc(CC[C@@H]2CCN[C@H](C(=O)N[C@H](CO)[C@H](O)c3ccccc3)C2)cc1`: the Activity result in data set [1] is “Not Active”. For the same compound, the Emax in [2] stood at 99.3%.

In the case of `O=C(NC[C@H](O)CO)[C@@H]1C[C@H](C2CCCCC2)CCN1` (mixture of isomers), the Activity result in [1] is listed as “Not Active”. Further, at 5-HT2A receptor, the Emax at 0.1 h, 0.001 µM is 97.8%. Besides, the Emax in data set [2] amounted to 118%.

As to `O=C(NC(CO)CO)[C@@H]1C[C@H](c2ccccc2)CCN1` (racemic), the Activity result in data set [1] is given as “Not Active”. Moreover, the Emax at 0.1 h, 0.001 µM on 5-HT2A receptor came out at 99.3%. The Emax in [2] came to 119%.

Take `O=C(NC(CO)CO)[C@@H]1C[C@H](C2CCCCC2)CCN1` (racemic): the Activity entry in data set [1] was “Not Active”. Further, in data set [2], the Emax is 119%.

As to `O=C(N[C@H](CO)[C@H](O)c1ccccc1)[C@H]1C[C@@H](CCc2ccccc2)CCN1`, the Activity entry in [1] was “Not Active”. In data set [2], the Emax is 109%.

Take `O=C(NCCCN1CCOCC1)[C@@H]1C[C@H](CCc2ccccc2)CCN1` (racemic): the Activity entry in data set [1] was “Not Active”. The Emax at 0.1 h, 0.001 µM on 5-HT2A receptor was 97.9%. In data set [2], the Emax was 118%.

For `CC(C)(C)c1ccc(CC[C@H]2CCN[C@@H](C(=O)N[C@H](CO)[C@H](O)c3ccccc3)C2)cc1`, the Activity entry in [1] was “Not Active”. Besides, the maximal effect (Emax) in data set [2] stood at 107%.

As to `O=C(N[C@H](CO)[C@H](O)c1ccccc1)[C@@H]1C[C@H](c2ccccc2)CCN1`, in [1], the Activity entry is “Not Active”. In addition, the Emax in [2] was determined as 103%.

In the case of `O=C(NC[C@H](O)CO)[C@@H]1C[C@H](CCC2CCCCC2)CCN1`, the Activity entry in data set [1] is on record as “Not Active”. For the same compound, the Emax in [2] was 110%.

With `O=C(NCCN1CCOCC1)[C@@H]1C[C@H](c2ccccc2)CCN1` (racemic), the Activity result in data set [1] was “Not Active”. The Emax in data set [2] was 114%.

For `Cc1ccc(CC[C@H]2CCN[C@@H](C(=O)N[C@H](CO)[C@H](O)c3ccccc3)C2)cc1`, in data set [1], the Activity entry is listed as “Not Active”. In addition, the Emax in [2] was 98.9%.

Take `O=C(NCCN1CCOCC1)[C@@H]1C[C@H](C2CCCCC2)CCN1` (racemic): in data set [1], the Activity result is “Not Active”. The Emax in data set [2] was 121%.

On to `CC(C)(C)c1ccc(CC[C@@H]2CCN[C@H](C(=O)N[C@H](CO)[C@H](O)c3ccccc3)C2)cc1`, for which, in data set [1], the Activity entry is “Not Active”. Also, the Emax in data set [2] turned out to be 115%.

As for `O=C(N[C@H](CO)[C@H](O)c1ccccc1)[C@H]1C[C@@H](c2ccccc2)CCN1`, in data set [1], the Activity entry is given as “Not Active”. On 5-HT2A receptor, the Emax at 0.1 h, 0.001 µM worked out at 103%. Further, the Emax in data set [2] turned out to be 118%.

Consider `c1cc2c3c(c1)[C@H]1CCC[C@H]1N3CCNC2`, for which the Activity in the data set with Rattus norvegicus [3] was 54%; in the data set with Rattus norvegicus [5] it was 92%; with Rattus norvegicus [6] it was 46%; with Rattus norvegicus [8] it was 100%. The result in the data set with Rattus norvegicus [4] was Active. In addition, the ED50 in the data set with Rattus norvegicus [7] was found to be 0.51 mg/kg.

As for `O=C(NCCCN1CCOCC1)[C@@H]1C[C@H](CCC2CCCCC2)CCN1` (racemic), the Activity result in data set [1] was “Not Active”. On 5-HT2A receptor, the Emax at 0.1 h, 0.001 µM turned out to be 97.2%. Besides, in data set [2], the Emax turned out to be 118%.

Turning to `O=C(NC[C@H](O)CO)[C@@H]1C[C@H](CCc2ccccc2)CCN1`, the Activity entry in data set [1] is recorded as “Not Active”. The Emax in data set [2] was found to be 108%.

`O=C(N[C@H](CO)[C@H](O)c1ccccc1)[C@@H]1C[C@H](CCc2ccccc2)CCN1`: the Activity entry in data set [1] was “Not Active”. In addition, the Emax at 0.1 h, 0.001 µM on 5-HT2A receptor was found to be 104%. Further, the Emax in data set [2] was determined as 110%.

With `O=C(NCCN1CCOCC1)[C@@H]1C[C@H](CCc2ccccc2)CCN1` (racemic), in data set [1], the Activity entry is “Not Active”. Also, the Emax in data set [2] was determined as 94.2%.

Take `O=C(NCCN1CCOCC1)[C@@H]1C[C@H](CCC2CCCCC2)CCN1` (racemic): the Activity result in [1] is recorded as “Not Active”. The Emax in data set [2] worked out at 110%.

As for `CCCCCCCCCCC[C@@H]1CCN[C@H](C(=O)NCC(O)CO)C1` (relative stereo), in data set [1], the Activity result is “Not Active”.
